According to ChEMBL document CHEMBL1145930, “Synthesis and evaluation of nitroheterocyclic carbamate prodrugs for use with nitroreductase-mediated gene-directed enzyme prodrug therapy” (J Med Chem, 2003):
≈ marks a conversion by molar mass, not a printed value.

Experiments:
[1] = Solubility in alpha-MEM culture medium; assay type: physicochemical
How it was run: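 Solubility measured in α-MEM culture medium with 5% fetal calf serum, by HPLC analysis of the supernatant of a saturated solution.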

[2] = test system: SK-OV-3; assay: Inhibitory activity was determined against SKOV3 cell line in human; assay type: functional, cell-based
How it was run: (§1)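 Aerobic growth inhibition of log-phase cells (parental NTR-negative lines). Cultures seeded 24 h before an 18 h drug exposure; cell density read 4–5 days later by sulforhodamine B staining. IC50 is the concentration giving 50% growth inhibition versus same-plate controls. Mean ± SEM of up to five independent experiments.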

[3] = test system: V79; assay: Inhibitory activity was determined against V79 cell line in chinese hamster; assay type: functional, cell-based; settings: Cricetulus griseus; how it was run: as §1
[4] = test system: WiDr; assay: Inhibitory activity was determined against WiDr cell line in human; assay type: functional, cell-based; how it was run: as §1
[5] = test system: EMT6; assay: Inhibitory activity against EMT6 murine cell line; assay type: functional, cell-based; settings: Mus musculus; how it was run: as §1
[6] = test system: EMT6; assay: Ratio between EMT6 and EMT6-NTRpuro was determined; assay type: functional, Mus musculus
How it was run: (§2)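 Parental and stably NTR-transfected cells were tested in parallel by aerobic SRB growth inhibition (18 h exposure, readout 4–5 days later). The ratio is IC50(NTR-ve)/IC50(NTR+ve), calculated within each experiment. Selection drug was kept during passage but omitted during experiments: puromycin 15 µM for V79, 5 µM for EMT6; G418 300 µg/mL for SKOV3/WiDr.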

[7] = test system: SK-OV-3; assay: Ratio between SKOV3 and SKOV3-NTR neo was determined; assay type: functional, Homo sapiens; how it was run: as §2
[8] = test system: WiDr; assay: Ratio between WiDr and WiDr-NTRneo was determined; assay type: functional, Homo sapiens; how it was run: as §2
[9] = test system: V79; assay: Ratio between V79 and V79-NTRpuro was determined; assay type: functional, Cricetulus griseus; how it was run: as §2
[10] = test system: Mus musculus; assay: In vivo maximum tolerance dose in C3H mice by ip administration; assay type: functional
How it was run: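 Male C3H mice (ca. 25 g), groups of six, given single ip doses in 10^(1/8)-fold increments. Vehicle DMSO at 1 μL/g for most compounds; CB1954 given in 10% DMA/40% PEG400/50% water at 10 μL/g. Animals observed daily for 60 days; any losing >15% body weight or becoming moribund were terminated.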

[11] = test system: EMT6; assay: Inhibitory activity against EMT6 (mouse mammary carcinoma) murine cell line; assay type: functional, cell-based; how it was run: as §1
[12] = test system: SK-OV-3; assay: Inhibitory activity against SKOV3 (human ovarian carcinoma) cell line in human; assay type: functional, cell-based; how it was run: as §1

Compound	solubility [1]	IC50 [2]	IC50 [3]	IC50 [4]	IC50 [5]	Ratio [6]	Ratio [7]	Ratio [8]	Ratio [9]	MTD [10]	IC50 [11]	IC50 [12]
COc1cc2cc(C(=O)C3CN(CCl)c4cc(NC(=O)OCc5ccn(C)c5[N+](=O)[O-])c5ccccc5c43)[nH]c2c(OC)c1OC (centres undefined)	18 µM (≈ 11.7 µg/mL)	116 µM	62 µM	219 µM	64 µM	1.3	0.5	1.8	1.5	–	–	–
COc1cc2cc(C(=O)C3CN(CCl)c4cc(NC(=O)OCc5ncc([N+](=O)[O-])n5C)c5ccccc5c43)[nH]c2c(OC)c1OC (centres undefined)	8 µM (≈ 5.19 µg/mL)	146 µM	68 µM	230 µM	78 µM	71	50	100	10	>1000 µM	–	–
COc1cc2cc(C(=O)C3CN(CCl)c4cc(NC(=O)OCc5ncc([N+](=O)[O-])n5CCO)c5ccccc5c43)[nH]c2c(OC)c1OC (centres undefined)	20 µM (≈ 13.6 µg/mL)	378 µM	94 µM	427 µM	129 µM	11	26	12.4	1.2	–	–	–
COc1cc2cc(C(=O)C3CN(CCl)c4cc(NC(=O)OCc5cnn(C)c5[N+](=O)[O-])c5ccccc5c43)[nH]c2c(OC)c1OC (centres undefined)	8 µM (≈ 5.19 µg/mL)	0.032 µM	41 µM	0.0113 µM	39 µM	87	30.3	13.5	37	–	–	–
COc1cc2cc(C(=O)C3CN(CCl)c4cc(NC(=O)OCc5ccc([N+](=O)[O-])s5)c5ccccc5c43)[nH]c2c(OC)c1OC (centres undefined)	4 µM (≈ 2.6 µg/mL)	0.0106 µM	0.0035 µM	0.018 µM	0.0043 µM	16	7	13.5	3.1	–	–	–
COc1cc2cc(C(=O)C3CN(CCl)c4cc(NC(=O)OCc5c([N+](=O)[O-])ncn5C)c5ccccc5c43)[nH]c2c(OC)c1OC (centres undefined)	13 µM (≈ 8.44 µg/mL)	185 µM	55 µM	201 µM	73 µM	2.1	4.8	2.8	1.2	–	–	–
COc1cc2cc(C(=O)C3CN(CCl)c4cc(NC(=O)OCc5c([N+](=O)[O-])ccn5C)c5ccccc5c43)[nH]c2c(OC)c1OC (centres undefined)	8.4 µM (≈ 5.44 µg/mL)	0.025 µM	0.006 µM	0.028 µM	15 µM	1.5	0.7	1.4	0.9	–	–	–
COc1cc2cc(C(=O)C3CN(CCl)c4cc(NC(=O)OCc5cnc([N+](=O)[O-])n5C)c5ccccc5c43)[nH]c2c(OC)c1OC (centres undefined)	17 µM (≈ 11 µg/mL)	75 µM	24 µM	75 µM	19.6 µM	62	21	40	14.7	>1000 µM	–	–
NC(=O)c1cc(N2CC2)c([N+](=O)[O-])cc1[N+](=O)[O-] [TRETAZICAR]	1600 µM (≈ 403 µg/mL)	–	–	–	–	930	317	51	2090	–	71 µM	174 µM
COc1cc2cc(C(=O)N3CC(CCl)c4c3cc(N)c3ccccc43)[nH]c2c(OC)c1OC (centres undefined)	197 µM (≈ 91.8 µg/mL)	0.0011 µM	0.00033 µM	0.0016 µM	0.00037 µM	2	0.55	0.9	0.9	–	–	–
CCOC(=O)c1cc(COC(=O)Nc2cc3c(c4ccccc24)C(C(=O)c2cc4cc(OC)c(OC)c(OC)c4[nH]2)CN3CCl)c([N+](=O)[O-])n1C (centres undefined)	–	97 µM	24 µM	94 µM	28 µM	12	9.6	13	2	–	–	–
COc1cc2cc(C(=O)C3CN(CCl)c4cc(NC(=O)OCc5ncn(C)c5[N+](=O)[O-])c5ccccc5c43)[nH]c2c(OC)c1OC (centres undefined)	5.5 µM (≈ 3.57 µg/mL)	61 µM	44 µM	0.024 µM	63 µM	6.5	5.6	3.4	1.4	–	–	–
CCOC(=O)c1cc([N+](=O)[O-])c(COC(=O)Nc2cc3c(c4ccccc24)C(C(=O)c2cc4cc(OC)c(OC)c(OC)c4[nH]2)CN3CCl)n1C (centres undefined)	21 µM (≈ 15.1 µg/mL)	98 µM	52 µM	223 µM	–	–	0.8	1.3	1.8	–	–	–
NC(=O)c1cc(N(CCBr)CCBr)c([N+](=O)[O-])cc1[N+](=O)[O-]	40 µM (≈ 17.6 µg/mL)	58 µM	–	–	54 µM	1380	211	174	302	–	–	–
COc1cc2cc(C(=O)C3CN(CCl)c4cc(NC(=O)OCc5ccc([N+](=O)[O-])n5C)c5ccccc5c43)[nH]c2c(OC)c1OC (centres undefined)	9 µM (≈ 5.83 µg/mL)	265 µM	53 µM	182 µM	49 µM	1.2	1.3	2.5	1	–	–	–
COc1cc2cc(C(=O)C3CN(CCl)c4cc(NC(=O)OCc5ccc([N+](=O)[O-])o5)c5ccccc5c43)[nH]c2c(OC)c1OC (centres undefined)	11 µM (≈ 6.99 µg/mL)	76 µM	20 µM	89 µM	18 µM	1.2	1.2	1.9	1.1	–	–	–
